Measurements taken from ChEMBL document CHEMBL1155871, “Synthesis and evaluation of pyrazolo[3,4-b]pyridines and its structural analogues as TNF-alpha and IL-6 inhibitors” (Bioorg Med Chem, 2008).

What was measured:
[1] = tested on: THP-1; assay: Antiinflammatory activity in human THP1 cells assessed as inhibition of LPS-induced TNFalpha at 10 uM by ELISA; format: functional
How it was run: (§1)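 THP-1 cells grown in RPMI 1640 with 10% FBS, penicillin and streptomycin, then differentiated with PMA. After plating, cells took test compound or vehicle (0.5% DMSO) for 30 min at 37 °C. LPS (E. coli 0127:B8) was then added and plates were kept 24 h at 37 °C, 5% CO2. Supernatant TNF-α and IL-6 measured by ELISA. Percent inhibition was taken against control, and IC50 by nonlinear regression.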

[2] = tested on: THP-1; assay: Antiinflammatory activity in human THP1 cells assessed as inhibition of IL6 at 10 uM by ELISA; format: functional; how it was run: as §1
[3] = tested on: THP-1; assay: Cytotoxicity against human THP1 cells at 10 uM; format: functional
How it was run: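 PMA-differentiated THP-1 cells in RPMI 1640 with 10% FBS were pretreated 30 min at 37 °C with compound or vehicle (0.5% DMSO). They were then stimulated with LPS for 24 h at 37 °C, 5% CO2. Viability was scored with CCK-8 in the same wells as the cytokine assay.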

[4] = molecular target: Phosphodiesterase 4 (Homo sapiens, UniProt P27815+Q08499+Q07343+Q08493); assay: Inhibition of PDE4 in human U937 cells by cAMP SPA enzyme assay; format: cell-based; conditions: u-937
[5] = tested on: PBMC; assay: Antiinflammatory activity in […] PBMC assessed as inhibition of LPS-induced TNFalpha by ELISA; format: functional, cell-based; conditions: Homo sapiens
[6] = tested on: THP-1; assay: Antiinflammatory activity in human THP1 cells assessed as inhibition of LPS-induced TNFalpha at 30 uM by ELISA; format: functional; how it was run: as §1

Structure (SMILES) | inhibition at 10 µM [1] [%] | inhibition at 10 µM [2] [%] | inhibition at 10 µM [3] [%] | IC50 [4] [nM] | IC50 [5] [nM] | inhibition at 30 µM [6] [%]
O=c1[nH]c(=O)c2cc(CCCO)cnc2[nH]1 | 0 | 37 | 12 | – | – | –
OCCCc1cnc2ncnn2c1 | 4 | 43 | 0 | – | – | –
Cc1ccc(-c2cc3ncc(C(=O)c4cc(C)ccc4O)cn3n2)cc1 | 0 | 9 | 5 | – | – | –
CCn1ncc2cc(CCCO)cnc21 | 0 | 45 | 8 | – | – | –
COc1ccc(-c2nn(-c3ccccc3)c3ncc(C(=O)c4cc(C)ccc4O)cc23)cc1 | 0 | 49 | 27 | – | – | –
Cc1ccc(O)c(C(=O)c2cnc3[nH]c(=O)[nH]c(=O)c3c2)c1 | 6 | 39 | 0 | – | – | –
CCn1ncc2c(-c3cncc(Br)c3)c(C#N)c(C)nc21 | – | – | – | > 1000 | 27 | –
COC[C@H](O)[C@@H](OC)[C@@H](OC)C1=CC2C(C)=NN(C)C2N=C1 (stereo partly specified) | 20 | 35 | 5 | – | – | 30
CCO[C@@H](C1=CC2C(C)=NN(c3ccccc3)C2N=C1)[C@H](O)[C@@H](O)COC (stereo partly specified) | 2 | 43 | 8 | – | – | –
COc1ccc(-c2nn(-c3ccccc3)c3ncc(CCCO)cc23)cc1 | 12 | 36 | 10 | – | – | –
CCO[C@@H](C1=CC2C(c3ccc(O)cc3)=NN(c3ccccc3)C2N=C1)[C@H](O)[C@@H](O)CO (stereo partly specified) | 0 | 40 | 5 | – | – | –
Cc1nn(-c2ccccc2)c2ncc(CCCO)cc12 | 8 | 19 | 16 | – | – | –
Cc1cc(C)c(O)c(C(=O)c2cnc3c(c2)c(C)nn3-c2ccccc2)c1 | 0 | 44 | 14 | – | – | –
Cc1ccc(O)c(C(=O)c2cnc3c(c2)c(C)nn3C)c1 | 0 | 60 | 41 | – | – | –
OCCCc1cnc2nc3ccccc3n2c1 | 0 | 18 | 9 | – | – | –
Cc1ccc(O)c(C(=O)c2cnc3onc(-c4ccccc4)c3c2)c1 | 0 | 63 | 25 | – | – | –
Cc1ccc(O)c(C(=O)c2cnc3c(c2)c(C)nn3-c2ccccc2)c1 | 0 | 54 | 39 | – | – | –
